What all share (type): functional
The test system of test [1] is P388. The experiment in a line: Antiproliferative activity against mouse P388 cell line at 10 umol/L by MTT method. The method in brief: (§1)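 P-388 and HL-60 cells were tested in vitro by MTT assay over five tenfold concentrations from 10^-4 to 10^-8 mol/L. Each value is the percent inhibition ratio of cancer cell growth at that concentration.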
A general note: Tetrazolium dyes change colour on reduction, which living cells bring about.

Test [2] deals with P388. The experiment in a line: Antiproliferative activity against mouse P388 cell line at 0.1 umol/L by MTT method. In outline:
as §1

Test [3] relates to A549. The experiment in a line: Antiproliferative activity against human A549 cell line at 10 umol/L by SRB method. The method in brief:
(§2)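 Growth inhibition of A-549 and BEL-7402 cells was measured in vitro by sulforhodamine B (SRB) staining. Compounds were tested across five tenfold concentrations from 10^-4 to 10^-8 mol/L, and each value is reported as the percent inhibition ratio of cell growth at that concentration.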
For orientation: The SRB assay estimates cell density from bound dye.

Test [4] concerns A549. The experiment in a line: Antiproliferative activity against human A549 cell line at 100 umol/L by SRB method. In outline:
as §2

Test [5] concerns A549. Briefly: Antiproliferative activity against human A549 cell line at 0.01 umol/L by SRB method. In outline:
as §2

In test [6] the test system is P388. The experiment in a line: Antiproliferative activity against mouse P388 cell line at 0.01 umol/L by MTT method. In outline:
as §1

The subject of test [7] is A549. The experiment in a line: Antiproliferative activity against human A549 cell line at 1 umol/L by SRB method. The method in brief: as §2
For test [8], the system named is A549. Briefly: Antiproliferative activity against human A549 cell line at 0.1 umol/L by SRB method. The method in brief: as §2
The subject of test [9] is P388. The experiment in a line: Antiproliferative activity against mouse P388 cell line at 100 umol/L by MTT method. The method in brief:
as §1

The test system of test [10] is P388. Briefly: Antiproliferative activity against mouse P388 cell line at 1 umol/L by MTT method. The method in brief: as §1
Test [11] deals with HL-60. Briefly: Antiproliferative activity against human HL60 cell line at 10 umol/L by MTT method. The method in brief: as §1
For test [12], the system named is Bel-7402. Briefly: Antiproliferative activity against human BEL-7402 cell line at 100 umol/L by SRB method. The method in brief: as §2
Test [13] relates to HL-60. The experiment in a line: Antiproliferative activity against human HL60 cell line at 0.01 umol/L by MTT method. The method in brief: as §1
Test [14] relates to Bel-7402. Briefly: Antiproliferative activity against human BEL-7402 cell line at 10 umol/L by SRB method. The method in brief: as §2
The test system of test [15] is Bel-7402. The experiment in a line: Antiproliferative activity against human BEL-7402 cell line at 0.1 umol/L by SRB method. In outline:
as §2

Test [16] concerns Bel-7402. Briefly: Antiproliferative activity against human BEL-7402 cell line at 0.01 umol/L by SRB method. In outline: as §2
For test [17], the system named is HL-60. The experiment in a line: Antiproliferative activity against human HL60 cell line at 0.1 umol/L by MTT method. In outline:
as §1

Test [18] has as its system HL-60. Briefly: Antiproliferative activity against human HL60 cell line at 1 umol/L by MTT method. In outline: as §1
The subject of test [19] is HL-60. The experiment in a line: Antiproliferative activity against human HL60 cell line at 100 umol/L by MTT method. The method in brief: as §1
Test [20] has as its system Bel-7402. Briefly: Antiproliferative activity against human BEL-7402 cell line at 1 umol/L by SRB method. The method in brief:
as §2

The structures appear in SMILES notation.

As to `Clc1ccc(C2=NN=C(c3ccc(Cl)cc3)NN2)cc1`, the Activity was 51% in the test with P388 [1]; 19.4% with P388 [2]; 2% in the test on A549 [3]; 73.4% in the test on A549 [4]; 7.1% in the test with A549 [5]; 4.9% with P388 [6]. In addition, the Activity is 4.7% in the test on A549 [7], 0% in the test on A549 [8], 65.9% in the test with P388 [9] and 36% in the test on P388 [10].
With `c1ccc(C2=NNC(c3ccccc3)=NN2)cc1`, the Activity amounted to 69% with P388 [1]; 0% with P388 [2]; 67.2% with A549 [3]; 55.8% with A549 [4]; 16.1% in the test on HL-60 [11]; 54% in the test on Bel-7402 [12]. Besides, the Activity in the test on A549 [5] came to 0%; in the test with P388 [6] it was 0%; in the test on HL-60 [13], 17.2%; with A549 [7], 5.4%; in the test with Bel-7402 [14] it was 14.3%; in the test on Bel-7402 [15] it was 0%. Moreover, the Activity with Bel-7402 [16] is 0%; in the test with HL-60 [17] it was 2.6%; in the test with HL-60 [18], 2.9%; with HL-60 [19], 82.1%; in the test on A549 [8], 10.2%; with P388 [9], 87.6%. The Activity in the test with Bel-7402 [20] and in the test on P388 [10] was 0% throughout.
Regarding `Oc1ccc(Cl)cc1-c1nnc(-c2cc(Cl)ccc2O)nn1`, the Activity in the test with P388 [1] is on record as 90.7%; with P388 [2], 88%; in the test on A549 [3], 62.3%; in the test with A549 [4], 7.6%; with A549 [5], 0%; with P388 [6], 82.8%. For the same compound, the Activity is reported as 16.4% with A549 [7], 0% in the test on A549 [8], 92.5% in the test on P388 [9] and 91.2% in the test with P388 [10].
For the compound `Clc1ccc(Cc2nnc(Cc3ccc(Cl)cc3)nn2)cc1`, the Activity in the test on P388 [1] is given as 57.1%; with P388 [2] it was 1.1%; in the test with A549 [3], 29.1%; with A549 [4], 58.4%; in the test with HL-60 [11] it was 22.3%; in the test with Bel-7402 [12], 61.2%. The Activity with A549 [5] stood at 0%; in the test on P388 [6], 8.7%; in the test on HL-60 [13], 7.6%; in the test with A549 [7], 9.3%; in the test on Bel-7402 [14] it was 0%; in the test on Bel-7402 [15], 0%. Further, the Activity in the test with Bel-7402 [16] was determined as 6%; with HL-60 [17] it was 21.1%; in the test on HL-60 [18], 13.5%; in the test on HL-60 [19], 85.4%; in the test with A549 [8] it was 8.9%; with P388 [9], 65.8%. Also, the Activity in the test on Bel-7402 [20] is 0%; in the test with P388 [10] it was 13.1%.
Turning to `Cc1cccnc1-c1nnc(-c2ncccc2C)nn1`, the Activity came to 0% in the test on P388 [1]; 0% with P388 [2]; 9.8% in the test with A549 [3]; 93.5% in the test on A549 [4]; 96.6% with HL-60 [11]; 93% in the test on Bel-7402 [12]. In addition, the Activity in the test on A549 [5] worked out at 0%; in the test on P388 [6], 0%; in the test on HL-60 [13], 4.2%; with A549 [7] it was 0%; in the test with Bel-7402 [14] it was 23.8%; with Bel-7402 [15], 0%. Moreover, the Activity was determined as 2.8% in the test with Bel-7402 [16]; 9.1% in the test on HL-60 [17]; 7% with HL-60 [18]; 94.3% with HL-60 [19]; 0% with A549 [8]; 34.9% with P388 [9]. Also, the Activity in the test with Bel-7402 [20] and in the test with P388 [10] was 0% throughout.
As for `Clc1ccc(CC2=NNC(Cc3ccc(Cl)cc3)=NN2)cc1`, the Activity in the test on P388 [1] was found to be 15.5%; in the test with P388 [2], 2.9%; with A549 [3], 17.8%; in the test on A549 [4], 64.5%; in the test with A549 [5], 7.8%; with P388 [6], 0%. In addition, the Activity with A549 [7] is 3%; in the test on A549 [8], 10.1%; in the test on P388 [9] it was 48.8%; in the test on P388 [10] it was 4.4%.
In the case of `Oc1ccc(Cl)cc1C1=NN=C(c2cc(Cl)ccc2O)NN1`, the Activity in the test with P388 [1] turned out to be 0%; in the test with P388 [2], 0%; in the test with A549 [3], 80.3%; in the test with A549 [4] it was 65.3%; with A549 [5], 0%; in the test with P388 [6], 0%. Besides, the Activity in the test on A549 [7] was determined as 0%; in the test with A549 [8], 0%; with P388 [9] it was 89%; in the test with P388 [10], 0%.
With `Clc1ccc(-c2nnc(-c3ccc(Cl)cc3)nn2)cc1`, the Activity in the test with P388 [1] is listed as 0%; with P388 [2] it was 0%; with A549 [3], 35.1%; with A549 [4] it was 52.3%; with HL-60 [11] it was 12.2%; in the test with Bel-7402 [12], 27.4%. Also, the Activity in the test on A549 [5] amounted to 16.1%; in the test with P388 [6], 0%; in the test on HL-60 [13], 0%; with A549 [7], 29%; with Bel-7402 [14], 0.1%; with Bel-7402 [15], 0%. Besides, the Activity in the test on Bel-7402 [16] was 3.4%; in the test on HL-60 [17], 4%; in the test on HL-60 [18] it was 0%; in the test on HL-60 [19], 66.7%; in the test on A549 [8], 19.4%; in the test with P388 [9], 0%. Besides, the Activity in the test on Bel-7402 [20] and with P388 [10] was 0% throughout.
On to `FC(F)(F)c1ccc(C2=NN=C(c3ccc(C(F)(F)F)cc3)NN2)cc1`, for which the Activity came out at 36.9% with P388 [1]; 13.8% with P388 [2]; 22% in the test with A549 [3]; 70.3% with A549 [4]; 0% in the test with A549 [5]; 9.1% in the test with P388 [6]. In addition, the Activity with A549 [7] was found to be 0%; with A549 [8], 0%; in the test with P388 [9] it was 47.7%; in the test on P388 [10], 15.2%.
With `c1ccc(-c2nnc(-c3ccccc3)nn2)cc1`, the Activity with P388 [1] was 0%; with P388 [2] it was 0%; in the test on A549 [3], 9.5%; in the test with A549 [4] it was 60.4%; with HL-60 [11], 16.4%; in the test with Bel-7402 [12] it was 41.7%. The Activity worked out at 29.7% in the test on A549 [5]; 0% in the test with P388 [6]; 0% with HL-60 [13]; 20.3% with A549 [7]; 7.4% in the test with Bel-7402 [14]; 0% with Bel-7402 [15]. For the same compound, the Activity with Bel-7402 [16] was determined as 0%; in the test with HL-60 [17], 13.9%; in the test with HL-60 [18], 13.9%; in the test with HL-60 [19], 35.1%; in the test with A549 [8], 27.1%; in the test on P388 [9], 15.5%. Moreover, the Activity with Bel-7402 [20] and in the test with P388 [10] was 0% throughout.
In the case of `FC(F)(F)c1ccc(-c2nnc(-c3ccc(C(F)(F)F)cc3)nn2)cc1`, the Activity with P388 [1] is 2.5%; with P388 [2], 0%; in the test on A549 [3], 44.4%; with A549 [4] it was 51.5%; in the test on HL-60 [11], 7%; in the test on Bel-7402 [12] it was 21.3%. Also, the Activity in the test with A549 [5] was 9.7%; in the test with P388 [6], 0%; in the test with HL-60 [13] it was 0%; with A549 [7], 33%; with Bel-7402 [14], 12.6%; in the test with Bel-7402 [15], 0%. Besides, the Activity was 0% in the test with Bel-7402 [16]; 1.4% in the test with HL-60 [17]; 5.8% in the test with HL-60 [18]; 43.7% in the test on HL-60 [19]; 19.5% in the test on A549 [8]; 40.2% with P388 [9]. Moreover, the Activity with Bel-7402 [20] and in the test on P388 [10] was 0% in each case.
As to `Clc1ccccc1-c1nnc(-c2ccccc2Cl)nn1` [CLOFENTEZINE], the Activity in the test with P388 [1] came to 0%; in the test with P388 [2], 0%; in the test on A549 [3], 2.8%; with A549 [4] it was 8.2%; with A549 [5], 12.6%; with P388 [6] it was 0%. Besides, the Activity with A549 [7] turned out to be 5.6%; in the test with A549 [8], 14.6%; in the test on P388 [9], 0%; in the test with P388 [10] it was 0%.

Values taken from ChEMBL document CHEMBL1138913, “Synthesis, structure analysis, and antitumor activity of 3,6-disubstituted-1,4-dihydro-1,2,4,5-tetrazine derivatives” (2006).
